Test results as given in ChEMBL document CHEMBL4177566, “Rational design, synthesis and preliminary antitumor activity evaluation of a chlorambucil derivative with potent DNA/HDAC dual-targeting inhibitory activity” (Bioorg Med Chem Lett, 2017).
pIC50: −log10 of the molar value. Active and inactive are the calls of the source. The calls are words filed in the database; no cut-off is given here.

Assays:
A-375 [1] = assay: Anticlonogenic activity against human A375 cells after 7 days by crystal violet staining based assay; assay type: functional, cell-based
A-375 [2] = assay: Induction of apoptosis in human A375 cells assessed as live cells at 8 uM after 72 hrs by Annexin/propidium iodide staining based flow cytometry (reference value: 86.07%); assay type: functional
A-375 [3] = assay: Induction of apoptosis in human A375 cells assessed as early apoptotic cells at 2 uM after 72 hrs by Annexin/propidium iodide staining based flow cytometry (reference value: 1.62%); assay type: functional
A-375 [4] = assay: Induction of apoptosis in human A375 cells assessed as live cells at 16 uM after 72 hrs by Annexin/propidium iodide staining based flow cytometry (reference value: 86.07%); assay type: functional
Histone deacetylase 2 = Histone deacetylase 2 (Homo sapiens, UniProt Q92769); assay: Inhibition of recombinant human HDAC2 preincubated with enzyme followed by flour de lys-green substrate addition measured after 1 hr by fluorescence assay
[5] = target: Histone deacetylase (Homo sapiens) (UniProt Q13547+O15379+Q9UBN7+Q92769+Q9UQL6+Q8WUI4+Q9BY41+Q96DB2+P56524+Q9UKV0+Q969S8); assay: Inhibition of HDAC in human HeLa nuclear extract up to 10000 uM preincubated with cells followed by flour de lys-green substrate addition measured after 1 hr by fluorescence assay
Histone deacetylase 1 = Histone deacetylase 1 (Homo sapiens, UniProt Q13547); assay: Inhibition of recombinant human HDAC1 (482 residues) expressed in baculovirus infected insect cells preincubated with enzyme followed by flour de lys-green substrate addition measured after 1 hr by fluorescence assay
A-375 [6] = assay: Induction of apoptosis in human A375 cells assessed as late apoptotic cells at 16 uM after 72 hrs by Annexin/propidium iodide staining based flow cytometry (reference value: 6.95%); assay type: functional
A-375 [7] = assay: Induction of apoptosis in human A375 cells assessed as necrotic cells at 16 uM after 72 hrs by Annexin/propidium iodide staining based flow cytometry (reference value: 1.36%); assay type: functional
HepG2 = assay: Antiproliferative activity against human HepG2 cells after 72 hrs by CCK8 assay; assay type: functional, cell-based; conditions: for pIC50: HepG2, 72 h
Procedure, shortened: (§1)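 CCK-8 viability read-out on four human cancer lines (HepG2, A549, HCT116, A375) over a range of concentrations. IC50 is the concentration that reduces viability to 50%. Values are means of three experiments.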

A-375 [8] = assay: Induction of apoptosis in human A375 cells assessed as late apoptotic cells at 8 uM after 72 hrs by Annexin/propidium iodide staining based flow cytometry (reference value: 6.95%); assay type: functional
A-375 [9] = assay: Induction of apoptosis in human A375 cells assessed as necrotic cells at 2 uM after 72 hrs by Annexin/propidium iodide staining based flow cytometry (reference value: 1.36%); assay type: functional
A-375 [10] = assay: Induction of apoptosis in human A375 cells after 72 hrs by Annexin/propidium iodide staining based flow cytometry; assay type: functional, cell-based
A-375 [11] = assay: Induction of apoptosis in human A375 cells assessed as late apoptotic cells at 2 uM after 72 hrs by Annexin/propidium iodide staining based flow cytometry (reference value: 6.95%); assay type: functional
A-375 [12] = assay: Induction of apoptosis in human A375 cells assessed as necrotic cells at 8 uM after 72 hrs by Annexin/propidium iodide staining based flow cytometry (reference value: 1.36%); assay type: functional
[13] = target: T1, Protein deacetylase HDAC6 (Homo sapiens, UniProt Q9UBN7); assay: Inhibition of recombinant human His-tagged HDAC6 expressed in baculovirus infected insect cells preincubated with enzyme followed by flour de lys-green substrate addition measured after 1 hr by fluorescence assay
T1 sequence (Q9UBN7 whole entry): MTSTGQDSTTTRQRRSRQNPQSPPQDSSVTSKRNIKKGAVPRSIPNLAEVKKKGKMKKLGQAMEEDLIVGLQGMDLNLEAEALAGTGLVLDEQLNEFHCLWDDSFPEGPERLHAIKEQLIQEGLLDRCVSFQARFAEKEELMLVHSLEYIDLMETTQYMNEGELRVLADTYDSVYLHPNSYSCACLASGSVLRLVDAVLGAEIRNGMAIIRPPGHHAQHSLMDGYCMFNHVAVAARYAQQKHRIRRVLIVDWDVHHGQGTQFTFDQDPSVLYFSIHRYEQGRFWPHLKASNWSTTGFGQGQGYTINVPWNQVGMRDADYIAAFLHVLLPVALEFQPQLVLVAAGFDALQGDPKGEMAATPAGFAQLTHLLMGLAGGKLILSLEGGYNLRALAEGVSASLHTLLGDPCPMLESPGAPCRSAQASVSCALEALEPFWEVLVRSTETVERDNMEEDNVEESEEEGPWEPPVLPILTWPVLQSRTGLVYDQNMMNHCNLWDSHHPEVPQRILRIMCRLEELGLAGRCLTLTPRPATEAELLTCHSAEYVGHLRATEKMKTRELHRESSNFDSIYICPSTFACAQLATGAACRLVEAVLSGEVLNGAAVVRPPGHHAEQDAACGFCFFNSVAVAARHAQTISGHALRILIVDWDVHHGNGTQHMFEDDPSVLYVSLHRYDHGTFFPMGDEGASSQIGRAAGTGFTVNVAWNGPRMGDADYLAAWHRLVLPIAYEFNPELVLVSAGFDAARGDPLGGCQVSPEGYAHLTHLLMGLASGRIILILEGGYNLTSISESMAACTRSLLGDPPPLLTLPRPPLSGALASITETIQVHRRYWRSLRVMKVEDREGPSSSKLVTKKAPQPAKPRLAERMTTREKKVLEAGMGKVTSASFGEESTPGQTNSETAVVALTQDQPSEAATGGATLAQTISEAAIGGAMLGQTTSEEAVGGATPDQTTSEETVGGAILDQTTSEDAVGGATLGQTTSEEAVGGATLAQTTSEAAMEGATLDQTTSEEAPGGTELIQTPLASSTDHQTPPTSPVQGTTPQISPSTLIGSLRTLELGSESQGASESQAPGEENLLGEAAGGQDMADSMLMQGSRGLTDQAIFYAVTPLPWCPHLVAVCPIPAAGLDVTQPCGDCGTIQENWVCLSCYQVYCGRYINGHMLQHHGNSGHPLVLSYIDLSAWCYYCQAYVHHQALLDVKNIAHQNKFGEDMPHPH

A549 = assay: Antiproliferative activity against human A549 cells after 72 hrs by CCK8 assay; assay type: functional, cell-based; conditions: for pIC50: A549, 72 h; procedure, shortened: as §1
HCT-116 = assay: Antiproliferative activity against human HCT116 cells after 72 hrs by CCK8 assay; assay type: functional, cell-based; conditions: for pIC50: HCT-116, 72 h; procedure, shortened: as §1
A-375 [14] = assay: Induction of apoptosis in human A375 cells assessed as early apoptotic cells at 16 uM after 72 hrs by Annexin/propidium iodide staining based flow cytometry (reference value: 1.62%); assay type: functional
A-375 [15] = assay: Cell cycle arrest in human A375 cells assessed as accumulation at G2/M phase at 8 uM after 72 hrs by propidium iodide staining based flow cytometry (reference value: 12.6%); assay type: functional
A-375 [16] = assay: Cell cycle arrest in human A375 cells assessed as accumulation at G0/G1 phase at 8 uM after 72 hrs by propidium iodide staining based flow cytometry (reference value: 83.6%); assay type: functional
A-375 [17] = assay: Induction of apoptosis in human A375 cells assessed as live cells at 2 uM after 72 hrs by Annexin/propidium iodide staining based flow cytometry (reference value: 86.07%); assay type: functional
A-375 [18] = assay: Induction of apoptosis in human A375 cells assessed as early apoptotic cells at 8 uM after 72 hrs by Annexin/propidium iodide staining based flow cytometry (reference value: 1.62%); assay type: functional
Homo sapiens = species on record: Homo sapiens; assay: Induction of DNA damage in human A375 cells assessed as increase in gammaH2AX level at 16 uM after 48 hrs by high throughput assay relative to control; assay type: cell-based
Procedure, shortened: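 A375 cells were exposed for 48 h at 8 and 16 µM. Histone H2AX phosphorylation (γH2AX, a double-strand-break marker) was detected with the EpiQuik In Situ DNA Damage Assay kit following the maker's protocol. Results are expressed as percent of the untreated control, as mean ± SD (n=3), with a t-test for significance.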

A-375 [19] = assay: Antiproliferative activity against human A375 cells after 72 hrs by CCK8 assay; assay type: functional, cell-based; conditions: for pIC50: A-375, 72 h; procedure, shortened: as §1
A-375 [20] = assay: Cell cycle arrest in human A375 cells assessed as accumulation at S phase at 8 uM after 72 hrs by propidium iodide staining based flow cytometry (reference value: 3.8%); assay type: functional
A-375 [21] = assay: Anticlonogenic activity against human A375 cells at 2 to 16 uM after 7 days by crystal violet staining based assay; assay type: functional, cell-based

Chain of Histone deacetylase 1 (Q13547 whole entry): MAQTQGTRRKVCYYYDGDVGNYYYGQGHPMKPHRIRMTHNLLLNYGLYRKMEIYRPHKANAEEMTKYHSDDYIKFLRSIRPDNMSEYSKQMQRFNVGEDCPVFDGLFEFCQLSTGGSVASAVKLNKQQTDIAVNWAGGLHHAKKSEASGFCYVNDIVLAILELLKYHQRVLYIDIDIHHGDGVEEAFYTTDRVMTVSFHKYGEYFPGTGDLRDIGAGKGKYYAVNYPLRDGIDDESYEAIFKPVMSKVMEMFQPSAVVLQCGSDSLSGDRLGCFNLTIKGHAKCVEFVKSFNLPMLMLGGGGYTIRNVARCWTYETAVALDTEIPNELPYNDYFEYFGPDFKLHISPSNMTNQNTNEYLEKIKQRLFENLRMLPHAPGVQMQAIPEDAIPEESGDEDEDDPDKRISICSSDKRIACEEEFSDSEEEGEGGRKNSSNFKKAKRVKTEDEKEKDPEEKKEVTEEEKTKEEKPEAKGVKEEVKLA
Chain of Histone deacetylase 2 (Q92769 whole entry): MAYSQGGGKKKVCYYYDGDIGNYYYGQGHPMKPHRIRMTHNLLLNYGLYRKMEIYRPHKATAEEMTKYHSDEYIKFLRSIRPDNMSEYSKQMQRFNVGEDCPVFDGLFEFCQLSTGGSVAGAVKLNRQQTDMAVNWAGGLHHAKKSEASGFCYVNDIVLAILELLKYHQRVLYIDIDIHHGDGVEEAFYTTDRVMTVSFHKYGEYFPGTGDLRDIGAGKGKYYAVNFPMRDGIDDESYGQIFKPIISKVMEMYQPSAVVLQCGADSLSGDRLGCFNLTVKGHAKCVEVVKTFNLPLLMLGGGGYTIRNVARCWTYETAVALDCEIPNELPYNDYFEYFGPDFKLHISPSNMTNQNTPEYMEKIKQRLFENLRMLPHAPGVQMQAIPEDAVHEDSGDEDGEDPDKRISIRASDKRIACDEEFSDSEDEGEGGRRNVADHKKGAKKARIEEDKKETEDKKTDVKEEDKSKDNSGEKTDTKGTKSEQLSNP

Row | Structure (SMILES) | Activity (A-375 [2]) | Activity (A-375 [3]) | Activity (A-375 [4]) | Activity (A-375 [6]) | Activity (A-375 [7]) | pIC50 (HepG2) | Activity (A-375 [8]) | Activity (A-375 [9]) | Activity (A-375 [11]) | Activity (A-375 [12]) | pIC50 (A549) | pIC50 (HCT-116) | Activity (A-375 [14]) | Activity (A-375 [15]) | Activity (A-375 [16]) | Activity (A-375 [17]) | Activity (A-375 [18]) | Activity (Homo sapiens) | pIC50 (A-375 [19]) | Activity (A-375 [20]) | other results
1 | O=C(CCCCCCC(=O)Nc1ccc(N(CCCl)CCCl)cc1)NO | 50.76% | 3.31% | 30.42% | 53.54% | 2.75% | 5.21 | 29.95% | 2.07% | 10.26% | 3.27% | 5.36 | 5.49 | 13.29% | 66.5% | 27.7% | 84.36% | 16.02% | 224% | 5.21 | 5.8% | Activity (A-375 [1]): Dose-dependent effect; pIC50 (Histone deacetylase 2): 6.62; inhibition [5]: Active; pIC50 (Histone deacetylase 1): 6.57; Activity (HepG2): Dose-dependent effect; Activity (A-375 [10]): Dose-dependent effect; pIC50 [13]: 6.21; Activity (A549): Dose-dependent effect; Activity (HCT-116): Dose-dependent effect; Activity (A-375 [19]): Dose-dependent effect
2 | O=C(O)CCCc1ccc(N(CCCl)CCCl)cc1 [CHLORAMBUCIL] | 87.14% | 1.62% | 71.14% | 18.21% | 6.44% | 3.95 | 8.41% | 1.36% | 6.95% | 2.34% | 4.65 | 4.24 | 4.21% | 47.6% | 47% | 90.07% | 2.11% | 129% | 4.16 | 5.4% | Activity (A-375 [21]): Active
